# ChEMBL document CHEMBL1221219, “Selective blockade of 2-arachidonoylglycerol hydrolysis produces cannabinoid behavioral effects” (Nat Chem Biol, 2009)
# Calls of active or inactive are those of the source. No cut-off for these calls is given here.
# Assays:
# Mus musculus [1] = assay: Inhibition of MAGL in C57B1/6J mouse brain membrane assessed as inhibition of 2-AG hydrolysis activity at 16 mg/kg, ip upto 24 hrs by competitive activity-based protein profiling method relative to control; type: functional; conditions: route intraperitoneal
# Procedure, shortened: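 Male C57Bl/6J mice dosed i.p. in 4:1 v/v PEG300:Tween80, with vehicle controls; killed at set times (0.5-24 h, or 4 h). Brain membrane 2-AG hydrolysis measured by LC-MS substrate assay, and brain 2-AG measured by lipid LC-MS, relative to vehicle.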
# Mus musculus [2] = assay: Inhibition of CES31 in C57B1/6J mouse brain membrane at 16 mg/kg, ip after 4 hrs by competitive activity-based protein profiling-MudPIT method; type: functional, organism-based; design: dose 16 mg/kg
# Procedure, shortened: (§1)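 Mice were dosed 16 mg kg^-1 i.p. or vehicle and killed at 4 h. Brain membrane proteomes were labelled with FP-biotin, avidin-enriched, trypsin-digested on bead, analysed by multidimensional LC-MS and identified by SEQUEST.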
# Mus musculus [3] = assay: Analgesic activity against CB1 receptor deficient C57B1/6J mouse at 16 mg/kg, ip; type: functional, organism-based; design: dose 16 mg/kg
# Procedure, shortened: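 Male C57Bl/6J mice, 6-8 weeks, 20-26 g, given 16 mg kg^-1 i.p. in 4:1 v/v PEG300:Tween80 at 4 μl g^-1; vehicle controls received PEG300:Tween80 alone. Cannabinoid effects were scored in the tetrad test.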
# Mus musculus [4] = assay: Inhibition of PAFAH-1Bg in C57B1/6J mouse brain membrane at 16 mg/kg, ip after 4 hrs by competitive activity-based protein profiling-MudPIT method; type: functional, organism-based; design: dose 16 mg/kg
# Procedure, shortened: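 After i.p. dosing in 4:1 PEG300:Tween80, male C57Bl/6J mice were killed at 4 h. Brain membrane proteomes from treated and vehicle mice were labelled with FP-biotin. Labelled proteins were enriched on avidin, digested on-bead with trypsin and analysed by multidimensional LC-MS. Proteins were identified by SEQUEST, and dosed samples were compared with vehicle.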
# Mus musculus [5] = assay: Inhibition of FAAH in C57B1/6J mouse brain membrane at 16 mg/kg, ip after 4 hrs by competitive activity-based protein profiling method relative to control; type: functional; design: scale not given: the % may be the effect or the level left; conditions: route intraperitoneal
# Procedure, shortened: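 Male C57Bl/6J mice (6-8 weeks, 20-26 g) given inhibitor i.p. in 4:1 v/v PEG300:Tween80 at 4 ul g^-1 (4-40 mg kg^-1); vehicle controls. Brain membrane proteomes (1 mg ml^-1 in PBS) labelled with FP-rhodamine (2 μM) for 30 min at room temperature. Readout by SDS-PAGE and in-gel fluorescence scanning, compared with vehicle.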
# Mus musculus [6] = assay: Antinociceptive activity against formalin-induced pain in C57B1/6J mouse assessed as paw lifting or licking during early phase (0 to 10 mins) at 40 m/kg, po administered 2 hrs before formalin challenge pretreated with rimonabant; type: functional, organism-based
# Mus musculus [7] = assay: Inhibition of […] in C57B1/6J mouse brain membrane assessed as residual 2-AG hydrolysis activity at 16 mg/kg, ip after 4 hrs relative to control; type: functional; conditions: route intraperitoneal
# Procedure, shortened: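 Brain membranes from mice given 4-40 mg kg^-1 i.p. for 4 h were assayed for 2-AG hydrolysis by LC-MS substrate assay. Activity is expressed relative to vehicle control.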
# [8] = molecular target: Cannabinoid receptor 1 (Homo sapiens) (UniProt P21554); assay: Displacement of [3H]rimonabant from CB1 in cerebellar membrane after 90 mins by liquid scintillation; type: cell membranes; conditions: Cerebellum
# Chain of Cannabinoid receptor 1 (Homo sapiens) (P21554 whole entry): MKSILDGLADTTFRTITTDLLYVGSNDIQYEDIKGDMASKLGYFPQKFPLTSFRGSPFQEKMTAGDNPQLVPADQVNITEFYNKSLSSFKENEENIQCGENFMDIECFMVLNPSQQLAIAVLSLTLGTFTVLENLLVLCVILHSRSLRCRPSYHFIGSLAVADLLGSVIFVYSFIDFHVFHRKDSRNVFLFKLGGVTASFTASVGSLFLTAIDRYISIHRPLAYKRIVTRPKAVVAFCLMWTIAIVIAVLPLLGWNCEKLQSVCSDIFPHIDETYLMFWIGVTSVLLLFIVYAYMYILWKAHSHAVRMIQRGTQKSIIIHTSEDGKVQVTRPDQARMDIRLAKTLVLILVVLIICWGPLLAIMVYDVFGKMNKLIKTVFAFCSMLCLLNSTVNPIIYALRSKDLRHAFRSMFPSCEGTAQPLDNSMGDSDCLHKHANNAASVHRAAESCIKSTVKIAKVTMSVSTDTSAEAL
# Mus musculus [9] = assay: Inhibition of DPP8 in C57B1/6J mouse brain membrane at 16 mg/kg, ip after 4 hrs by competitive activity-based protein profiling-MudPIT method; type: functional, organism-based; design: dose 16 mg/kg; procedure, shortened: as §1
# Mus musculus [10] = assay: Antinociceptive activity against C57B1/6J mouse at assessed as latency in reaction time required for thermal stimulus-induced tail flicking at 16 mg/kg, ip after 2 hrs; type: functional, organism-based; design: dose 16 mg/kg
# Procedure, shortened: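 Tail immersion assay of thermal pain in male C57Bl/6J mice, 6-8 weeks. Dose 16 mg kg^-1 i.p. in 4:1 v/v PEG300:Tween80 at 4 μl g^-1, with vehicle controls.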
# [11] = molecular target: T1, Monoglyceride lipase (Mus musculus) (UniProt O35678); conditions: C57B1/6J, Brain, Membrane, 50 nM
# T1 sequence (whole entry): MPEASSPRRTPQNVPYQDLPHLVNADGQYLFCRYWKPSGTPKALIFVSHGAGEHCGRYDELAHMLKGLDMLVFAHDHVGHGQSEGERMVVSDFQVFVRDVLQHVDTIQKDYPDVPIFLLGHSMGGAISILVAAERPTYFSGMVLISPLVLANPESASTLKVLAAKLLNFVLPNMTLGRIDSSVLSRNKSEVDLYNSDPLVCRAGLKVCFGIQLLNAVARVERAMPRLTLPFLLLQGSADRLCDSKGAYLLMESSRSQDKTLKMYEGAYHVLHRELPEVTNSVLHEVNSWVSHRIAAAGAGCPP
# [12] = molecular target: T2, Diacylglycerol lipase-alpha (Homo sapiens) (UniProt Q9Y4D2); assay: Inhibition of recombinant DAGLalpha expressed in HEK293 cells assessed as hydrolysis of 1-stearoyl-2-arachidonoyl-glycerol to 2-AG at 25 uM after 30 mins by LC-MS method; type: cell-based
# T2 sequence (whole entry): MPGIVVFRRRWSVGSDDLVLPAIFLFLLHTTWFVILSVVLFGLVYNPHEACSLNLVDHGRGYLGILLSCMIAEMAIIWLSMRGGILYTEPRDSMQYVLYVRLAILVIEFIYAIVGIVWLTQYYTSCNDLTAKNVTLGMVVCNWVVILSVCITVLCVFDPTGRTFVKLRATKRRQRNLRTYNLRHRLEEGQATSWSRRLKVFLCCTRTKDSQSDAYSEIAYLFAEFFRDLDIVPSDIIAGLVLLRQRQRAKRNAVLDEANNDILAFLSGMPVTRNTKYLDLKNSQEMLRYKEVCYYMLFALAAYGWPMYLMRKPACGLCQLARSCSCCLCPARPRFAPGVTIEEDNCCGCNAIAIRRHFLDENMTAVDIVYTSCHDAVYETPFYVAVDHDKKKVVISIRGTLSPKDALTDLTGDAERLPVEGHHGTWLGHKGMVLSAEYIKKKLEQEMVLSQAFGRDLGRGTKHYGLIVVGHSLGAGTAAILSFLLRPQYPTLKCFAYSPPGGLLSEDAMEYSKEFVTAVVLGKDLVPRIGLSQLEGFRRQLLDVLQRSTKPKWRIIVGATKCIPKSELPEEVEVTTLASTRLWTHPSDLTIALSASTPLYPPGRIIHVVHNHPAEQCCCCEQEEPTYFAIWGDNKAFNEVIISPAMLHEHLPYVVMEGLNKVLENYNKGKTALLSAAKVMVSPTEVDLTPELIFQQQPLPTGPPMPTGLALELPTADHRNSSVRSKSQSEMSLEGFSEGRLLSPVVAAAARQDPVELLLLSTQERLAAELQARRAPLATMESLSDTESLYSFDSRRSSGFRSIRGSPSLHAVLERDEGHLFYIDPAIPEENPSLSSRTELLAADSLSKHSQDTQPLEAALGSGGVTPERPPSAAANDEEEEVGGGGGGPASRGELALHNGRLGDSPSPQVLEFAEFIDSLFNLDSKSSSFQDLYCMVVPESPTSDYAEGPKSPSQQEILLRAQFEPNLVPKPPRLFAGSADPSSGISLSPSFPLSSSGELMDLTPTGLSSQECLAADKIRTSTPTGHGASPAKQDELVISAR
smiles,measurement,setting,value
O=C(Oc1ccc([N+](=O)[O-])cc1)N1CCC(C(O)(c2ccc3c(c2)OCO3)c2ccc3c(c2)OCO3)CC1,inhibition in vivo at 16 mg/kg,Mus musculus [1],> 80%
same,inhibition,Mus musculus [2],inactive
same,Activity,Mus musculus [3],inactive
same,inhibition,Mus musculus [4],inactive
same,Activity,Mus musculus [5],35%
same,Activity,Mus musculus [6],inactive
same,Activity,Mus musculus [7],35%
same,Activity,[8],inactive
same,inhibition,Mus musculus [9],inactive
same,Activity,Mus musculus [10],Active
same,inhibition,[11],Active
same,inhibition,[12],inactive
